Data as given in ChEMBL document CHEMBL1124260, “Synthesis and antitumor activity of quaternary ellipticine glycosides, a series of novel and highly active antitumor agents” (1988).

Assays:
Mus musculus [1] = assay: Antitumor activity against ip implanted P388 leukemia in mouse after iv administration of 4 mg/kg for 5 days expressed as increase in mean life span; conditions: 120 h
Mus musculus [2] = assay: Effect on ip implanted syngeneic B16 melanoma by ip administration for 9 days at 5 mg/kg was measured as increase in mean life span; conditions: 216 h
Mus musculus [3] = assay: Inhibition of sc implanted syngeneic colon 38 carcinoma by ip administration at 80 mg/kg on 1, 3, 5, 7, 9 days measured as inhibition ratio; assay type: functional; conditions: route subcutaneous
In short: (§1)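 Tumor homogenate (70 mg) implanted into the axillary region of female BDF1 mice. Drug dissolved in 0.9% NaCl and diluted with saline just before use, then given ip on days 1, 3, 5, 7 and 9. Tumor length and width were measured by caliper on day 20 after inoculation and converted to estimated weight. Result reported as treated vs control tumor weight, T/C %.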

Mus musculus [4] = assay: Number of survivors out of 6 ip implanted P388 leukemia in mouse after ip administration of 10 mg/kg after 80 days; assay type: functional; conditions: route intraperitoneal
In short: (§2)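 P388 leukemia, 10^6 ascitic cells implanted ip in female BDF1 mice. Drug in saline given ip for 5 consecutive days from 24 h after transplant. Groups of six per dose level. Survivors/total recorded at the 80-day end of observation; ILS % from treated/control mean survival time.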

Mus musculus [5] = assay: Antitumor activity against ip implanted L1210 leukemia in mouse after iv administration of 2 mg/kg for 5 days expressed as increase in mean life span; conditions: 120 h
Mus musculus [6] = assay: Effect on ip implanted syngeneic B16 melanoma by ip administration of 30 mg/kg for 9 days measured as increase in mean life span; conditions: 216 h
Mus musculus [7] = assay: Number of survivors out of 6 ip implanted L1210 leukemia in mouse after ip administration of 20 mg/kg after 80 days; assay type: functional; conditions: route intraperitoneal
In short: (§3)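 Female BDF1 mice implanted ip with ascitic fluid holding 10^5 L1210 cells. Saline-dissolved drug given ip daily on days 1-5, starting 24 h after implant. Six mice per dose group, followed 80 days. Survivors/total counted at day 80; ILS % from mean survival time vs controls.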

Mus musculus [8] = assay: Antitumor activity against ip implanted L1210 leukemia in mouse after ip administration of 30 mg/kg for 5 days expressed as increase in mean life span; assay type: functional; conditions: route intraperitoneal, 30 mg/kg
In short: (§4)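 Drug was dissolved in 0.9% NaCl, diluted just before use and given ip once daily for 5 consecutive days, starting 24 h after transplant. ILS % = mean survival time of treated vs control mice, observed for 80 days.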

Mus musculus [9] = assay: Number of survivors out of 6 ip implanted P388 leukemia in mouse after ip administration of 80 mg/kg after 80 days; assay type: functional; conditions: route intraperitoneal
In short: as §2

Mus musculus [10] = assay: Antitumor activity against ip implanted L1210 leukemia in mouse after ip administration of 40 mg/kg for 5 days expressed as increase in mean life span; assay type: functional; conditions: 120 h, route intraperitoneal
In short: as §4

Mus musculus [11] = assay: Antitumor activity against ip implanted P388 leukemia in mouse after iv administration of 8 mg/kg for 5 days expressed as increase in mean life span; conditions: 120 h
Mus musculus [12] = assay: Number of survivors out of 6 ip implanted P388 leukemia in mouse after ip administration of 20 mg/kg after 80 days; assay type: functional; conditions: route intraperitoneal
In short: as §2

Mus musculus [13] = assay: Antitumor activity against ip implanted P388 leukemia in mouse after ip administration of 1.25 mg/kg for 5 days expressed as increase in mean life span; assay type: functional; conditions: 120 h, route intraperitoneal
In short: (§5)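 Saline-dissolved drug was given ip daily for 5 consecutive days, beginning 24 h post-transplant. ILS % was calculated from treated vs control mean survival time over an 80-day observation period.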

Mus musculus [14] = assay: Inhibition of sc implanted syngeneic colon 38 carcinoma by ip administration at 40 mg/kg on 1, 3, 5, 7, 9 days measured as inhibition ratio; assay type: functional; conditions: route subcutaneous
In short: as §1

Mus musculus [15] = assay: Antitumor activity against ip implanted L1210 leukemia in mouse after iv administration of 4 mg/kg for 5 days expressed as increase in mean life span; conditions: 120 h
Mus musculus [16] = assay: Antitumor activity against ip implanted L1210 leukemia in mouse after ip administration of 10 mg/kg for 5 days expressed as increase in mean life span; assay type: functional; conditions: Mus musculus, L1210, ip, 120 h, route intraperitoneal
In short: as §4

Mus musculus [17] = assay: Number of survivors out of 6 ip implanted L1210 leukemia in mouse after ip administration of 40 mg/kg after 80 days; assay type: functional; conditions: route intraperitoneal
In short: as §3

Mus musculus [18] = assay: Antitumor activity against ip implanted P388 leukemia in mouse after ip administration of 80 mg/kg for 5 days expressed as increase in mean life span; assay type: functional; conditions: 120 h, route intraperitoneal
In short: as §5

Mus musculus [19] = assay: Antitumor activity against ip implanted P388 leukemia in mouse after ip administration of 10 mg/kg for 5 days expressed as increase in mean life span; assay type: functional; conditions: 120 h, route intraperitoneal
In short: as §5

Mus musculus [20] = assay: Inhibition of sc implanted syngeneic colon 38 carcinoma by ip administration at 30 mg/kg on 1, 3, 5, 7, 9 days measured as inhibition ratio; assay type: functional; conditions: route intraperitoneal
In short: as §1

Mus musculus [21] = assay: Number of survivors out of 6 ip implanted P388 leukemia in mouse after ip administration of 40 mg/kg after 80 days; assay type: functional; conditions: route intraperitoneal
In short: as §2

Mus musculus [22] = assay: Effect on ip implanted syngeneic B16 melanoma by ip administration of 20 mg/kg for 9 days measured as increase in mean life span; conditions: 216 h
Mus musculus [23] = assay: Number of survivors out of 6 ip implanted L1210 leukemia in mouse after ip administration of 80 mg/kg after 80 days; assay type: functional; conditions: route intraperitoneal
In short: as §3

Mus musculus [24] = assay: Number of survivors out of 6 ip implanted L1210 leukemia mouse, tested after 80 days at 30 mg/kg; assay type: functional; conditions: route intraperitoneal, 30 mg/kg
In short: as §3

Mus musculus [25] = assay: Inhibition of sc implanted syngeneic colon 38 carcinoma by ip administration at 60 mg/kg on 1, 3, 5, 7, 9 days measured as inhibition ratio; assay type: functional; conditions: route subcutaneous
In short: as §1

Mus musculus [26] = assay: Antitumor activity against ip implanted L1210 leukemia in mouse after ip administration of 1.25 mg/kg for 5 days expressed as increase in mean life span; assay type: functional; conditions: 120 h, route intraperitoneal
In short: as §4

Mus musculus [27] = assay: Antitumor activity against ip implanted P388 leukemia in mouse after ip administration of 20 mg/kg for 5 days expressed as increase in mean life span; assay type: functional; conditions: 120 h, route intraperitoneal
In short: as §5

Mus musculus [28] = assay: Effect on ip implanted syngeneic B16 melanoma by ip administration for 9 days at 10 mg/kg was measured as increase in mean life span; conditions: 216 h
Mus musculus [29] = assay: Antitumor activity against ip implanted L1210 leukemia in mouse after ip administration of 5 mg/kg for 5 days expressed as increase in mean life span; assay type: functional; conditions: Mus musculus, L1210, ip, 120 h, route intraperitoneal
In short: as §4

Mus musculus [30] = assay: Antitumor activity against ip implanted P388 leukemia in mouse after ip administration of 5 mg/kg for 5 days expressed as increase in mean life span; assay type: functional; conditions: 120 h, route intraperitoneal
In short: as §5

Mus musculus [31] = assay: Antitumor activity against ip implanted P388 leukemia in mouse after ip administration of 40 mg/kg for 5 days expressed as increase in mean life span; assay type: functional; conditions: 120 h, route intraperitoneal
In short: as §5

Mus musculus [32] = assay: Antitumor activity against ip implanted L1210 leukemia in mouse after ip administration of 20 mg/kg for 5 days expressed as increase in mean life span; assay type: functional; conditions: 120 h, route intraperitoneal
In short: as §4

SMILES: Cc1c2cc[n+]([C@H]3O[C@@H](C)[C@@H](O)[C@@H](O)[C@@H]3O)cc2c(C)c2c1[nH]c1ccc(O)cc12.[Br-] (stereo in doubt; 56)
- ILS at 4 mg/kg (Mus musculus [1]): 63%
- ILS at 5 mg/kg (Mus musculus [2]): 50%
- T/C (Mus musculus [3]): 2%
- Cures (Mus musculus [4]): 2
- ILS at 2 mg/kg (Mus musculus [5]): 9%
- ILS at 30 mg/kg (Mus musculus [6]): 58%
- Cures (Mus musculus [7]): 1
- ILS (Mus musculus [8]): >693%
- Cures (Mus musculus [9]): 4
- ILS at 40 mg/kg (Mus musculus [10]): > 712%
- ILS at 8 mg/kg (Mus musculus [11]): 76%
- Cures (Mus musculus [12]): 5
- ILS at 1.25 mg/kg (Mus musculus [13]): 85%
- T/C (Mus musculus [14]): 19%
- ILS at 4 mg/kg (Mus musculus [15]): 38%
- ILS at 10 mg/kg (Mus musculus [16]): 107%
- Cures (Mus musculus [17]): 4
- ILS at 80 mg/kg (Mus musculus [18]): > 513%
- ILS at 10 mg/kg (Mus musculus [19]): > 341%
- T/C (Mus musculus [20]): 52%
- Cures (Mus musculus [21]): 6
- ILS at 20 mg/kg (Mus musculus [22]): 81%
- Cures (Mus musculus [23]): 6
- Cures (Mus musculus [24]): 4
- T/C (Mus musculus [25]): 3%
- ILS at 1.25 mg/kg (Mus musculus [26]): 56%
- ILS at 20 mg/kg (Mus musculus [27]): > 677%
- ILS at 10 mg/kg (Mus musculus [28]): 62%
- ILS at 5 mg/kg (Mus musculus [29]): 67%
- ILS at 5 mg/kg (Mus musculus [30]): 109%
- ILS at 40 mg/kg (Mus musculus [31]): > 789%
- ILS at 20 mg/kg (Mus musculus [32]): > 248%
